In article PMC11914484 (Scientific Reports, 2025):
One block for each molecule: values may come before it. Ends that are not written are not given here.

Key:
[1] = test system: plasma proteins; experiment: Plasma protein binding by rapid equilibration dialysis; type: in vitro ADME, mini-pig
Summary of the method: (§1)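 Rapid equilibrium dialysis used K2-EDTA plasma from male animals of each species. The test compound (5 µM) was incubated for 2 h at 37 °C, with propranolol (1 µM) as control. Samples were analysed by LC-MS/MS, with response taken as the analyte-to-internal-standard peak area ratio. Unbound fraction = receiver-side response / donor-side response.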

[2] = Plasma stability, rabbit plasma; type: in vitro ADME
Summary of the method: (§2)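 K2-EDTA plasma from male animals of each species was incubated with the test compound (1 µM) at 37 °C for 0–4 h, with propantheline bromide (1 µM) as control. Intact compound remaining was measured by LC-MS to give the half-life.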

[3] = test system: plasma proteins; experiment: Plasma protein binding by rapid equilibration dialysis; type: in vitro ADME, rabbit
Summary of the method: as §1

[4] = test system: male and female Wistar rats; experiment: Dose range finding, intranasal route; type: in vivo, rat; conditions: GLP, 0.2, 1 and 5 mg/kg BW every two days during five days
[5] = test system: plasma proteins; experiment: Plasma protein binding by rapid equilibration dialysis; type: in vitro ADME, rat
Summary of the method: as §1

[6] = Safety of AmyP53 in mice; type: in vivo, mouse
Summary of the method: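 C57BL/6 mice. Preliminary safety run in 5 young (4-month-old) mice: intranasal test compound, then 10 min later stereotaxic SNpc injection of test compound, then daily intranasal dosing for 7 days. Full study used 7 per group: saline, human α-synuclein protofibrils (50 µM in 0.9% NaCl, pre-incubated 37 °C for 3 days), or protofibrils plus test compound (100 µM). Injections were bilateral into the SNpc, 2.5 µL, under isoflurane. The co-treated group then received daily intranasal dosing for 35 days.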

[7] = test system: male and female Sprague Dawley rats; experiment: 28-Day repeated dose toxicity, intranasal; type: in vivo, rat
[8] = test system: plasma proteins; experiment: Plasma protein binding by rapid equilibration dialysis; type: in vitro ADME, dog
Summary of the method: as §1

[9] = test system: female Wistar rats; conditions: initial studies; cited from earlier work
[10] = Plasma stability, mini-pig plasma; type: in vitro ADME
Summary of the method: as §2

[11] = cited from earlier work
[12] = Plasma stability, dog plasma; type: in vitro ADME
Summary of the method: as §2

[13] = Plasma stability, rat plasma; type: in vitro ADME
Summary of the method: as §2

[14] = test system: male and female New Zealand White rabbits; experiment: 14-Day repeated tolerability/toxicity study, intranasal; type: in vivo, rabbit; conditions: male and female rabbits, 0.1, 1 and 5 mg/kg BW/day, 14 days
Summary of the method: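 GLP study run by a contract lab. Male and female New Zealand White rabbits were dosed intranasally with the test compound daily for 14 days at 0.1, 1.0 and 5.0 mg/kg body weight/day, followed by a 14-day recovery period, with toxicokinetics. Read-outs: local reaction, mortality, clinical signs, body weight, food consumption, clinical pathology, ophthalmoscopy, organ weight, haematology, coagulation, clinical chemistry and histopathology of a full tissue list.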

[15] = biological target: rabbit plasma proteins; experiment: rapid equilibration dialysis
[16] = biological target: mini-pig plasma proteins; experiment: rapid equilibration dialysis
[17] = biological target: rat plasma proteins; experiment: rapid equilibration dialysis
[18] = biological target: dog plasma proteins; experiment: rapid equilibration dialysis
[19] = 5 mice, intranasal, then SNpc injection of AmyP53, then 7 days daily intranasal
[20] = 35-day treatment, SNpc co-injection then daily intranasal, n = 7 per group
[21] = rats, intranasal administration
[22] = K2-EDTA plasma from male animals, 400 µL, 1 µM, 37 °C, 0–4 h, cold acetonitrile quench, LC-MS/MS
[23] = RED, K2-EDTA plasma from male animals, 2 h at 37 °C, AmyP53 5 µM, Propanolol 1 µM, LC-MS/MS

t1/2 in rabbit plasma [2, 22]: 0.283 h | t1/2 in mini-pig plasma [10, 22]: 2.98 h | t1/2 in dog plasma [12, 22]: 1.73 h | t1/2 in rat plasma [13, 22]: 3.78 h
Molecule: CC(C)[N+](C)(CCOC(=O)C1c2ccccc2Oc2ccccc21)C(C)C [Propantheline, Propantheline bromide, reference compound]

bound to plasma protein % [15]: 81.7% | bound to plasma protein % [16]: 81.4% | bound to plasma protein % [17]: 93.4% | bound to plasma protein % [18]: 84.6%
B1: AmyP53 (peptide)
peptide: KEGVLYVGHHTK

More lines, now with the values behind:

Molecule: KEGVLYVGHHTK [AmyP53]
fraction unbound at 2 h, 5 µM ([1]; male, pig, K2-EDTA plasma): 0.186 | half-life at 1 µM ([2]; male, rabbit, K2-EDTA plasma): 10 h | fraction unbound at 2 h, 5 µM ([3]; male, rabbit, K2-EDTA plasma): 0.183 | maximal intranasal dose without any signs of toxicity or dysfunction [4]: The maximal intranasal dose of AmyP53 without any signs of toxicity or dysfunction, is greater or equal to 5 mg/kg BW in both male and female Wistar rats. | fraction unbound at 2 h, 5 µM ([5]; male, rat, K2-EDTA plasma): 0.066 | body mass, preliminary safety assessment [6, 19]: stable | overall result of preliminary safety assessment [6, 19]: safe | effect on body weight of treated mice [6, 20]: did not display any significant effect | impact on overall behavior [6, 20]: did not induce any negative impact | intranasal no-observed adverse effect level (NOAEL) ([7]; male and female Sprague Dawley rats, GLP, every day for 28 days followed by 14 days of recovery): 5 mg/kg BW/day | tolerability of repeated intranasal administration, 28 days ([7]; male and female rats, 0.1, 1.0 and 5.0 mg/kg body weight/day, 28 days and 14 days of recovery): well tolerated | fraction unbound at 2 h, 5 µM ([8]; male, dog, K2-EDTA plasma): 0.154 | maximal tolerated dose, one-week intranasal administration [9]: > 5 mg/kg body weight | maximal tolerated dose, one-week intravenous administration [9]: > 80 mg/kg | half-life at 1 µM ([10]; male, pig, K2-EDTA plasma): 6.07 h | half-life of AmyP53 in the brain ([11]; approximate statement in discussion): about 1 h | Cmax in brain tissue [11, 21]: 1766 ng/mL | T1/2 in brain tissue [11, 21]: 1.02 h | Tmax in brain tissue [11, 21]: 5 min | half-life at 1 µM ([12]; male, dog, K2-EDTA plasma): 1.38 h | half-life at 1 µM ([13]; male, rat, K2-EDTA plasma): 13.1 h | toxicity / tolerability of repeated intranasal administration in rabbits [14]: no systemic or local toxicity

Molecule: CC(C)NCC(O)COc1cccc2ccccc12 (stereo not shown) [Propranolol, reference compound]
bound to plasma protein %, mini-pig plasma [1, 23]: 85.2 ±0.9% | bound to plasma protein %, rabbit plasma [3, 23]: 74.8 ±1.1% | bound to plasma protein %, rat plasma [5, 23]: 89.8 ±0.1% | bound to plasma protein %, dog plasma [8, 23]: 86.5 ±1.0%
